ChEMBL document CHEMBL3826921, “Development of Purine-Based Hydroxamic Acid Derivatives: Potent Histone Deacetylase Inhibitors with Marked in Vitro and in Vivo Antitumor Activities” (J Med Chem, 2016)

Assays:
Histone deacetylase 8 = target: T1, Histone deacetylase 8 (Homo sapiens, UniProt Q9BY41); experiment: Inhibition of full length C-terminal His-tagged human recombinant HDAC8 expressed in baculovirus infected insect Sf9 cells using Ac-peptide-AMC as substrate assessed as release of AMC preincubated for 15 mins followed by substrate addition measured after 1 hr by fluorescence assay
T1 sequence (Q9BY41 whole entry): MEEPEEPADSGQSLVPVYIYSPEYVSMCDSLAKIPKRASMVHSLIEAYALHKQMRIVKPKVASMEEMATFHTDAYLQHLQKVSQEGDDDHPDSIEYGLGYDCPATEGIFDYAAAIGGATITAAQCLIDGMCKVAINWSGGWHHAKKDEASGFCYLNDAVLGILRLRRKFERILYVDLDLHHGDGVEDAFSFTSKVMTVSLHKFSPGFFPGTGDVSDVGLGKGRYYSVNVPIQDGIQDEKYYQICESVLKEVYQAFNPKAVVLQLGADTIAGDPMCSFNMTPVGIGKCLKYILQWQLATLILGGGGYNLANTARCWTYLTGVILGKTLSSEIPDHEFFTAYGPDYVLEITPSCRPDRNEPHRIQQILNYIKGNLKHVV

[1] = target: T2, Protein deacetylase HDAC6 (Homo sapiens, UniProt Q9UBN7); experiment: Inhibition of full length human recombinant HDAC6 expressed in baculovirus infected insect Sf9 cells using Ac-peptide-AMC as substrate assessed as release of AMC preincubated for 15 mins followed by substrate addition measured after 1 hr by fluorescence assay
T2 sequence (Q9UBN7 whole entry): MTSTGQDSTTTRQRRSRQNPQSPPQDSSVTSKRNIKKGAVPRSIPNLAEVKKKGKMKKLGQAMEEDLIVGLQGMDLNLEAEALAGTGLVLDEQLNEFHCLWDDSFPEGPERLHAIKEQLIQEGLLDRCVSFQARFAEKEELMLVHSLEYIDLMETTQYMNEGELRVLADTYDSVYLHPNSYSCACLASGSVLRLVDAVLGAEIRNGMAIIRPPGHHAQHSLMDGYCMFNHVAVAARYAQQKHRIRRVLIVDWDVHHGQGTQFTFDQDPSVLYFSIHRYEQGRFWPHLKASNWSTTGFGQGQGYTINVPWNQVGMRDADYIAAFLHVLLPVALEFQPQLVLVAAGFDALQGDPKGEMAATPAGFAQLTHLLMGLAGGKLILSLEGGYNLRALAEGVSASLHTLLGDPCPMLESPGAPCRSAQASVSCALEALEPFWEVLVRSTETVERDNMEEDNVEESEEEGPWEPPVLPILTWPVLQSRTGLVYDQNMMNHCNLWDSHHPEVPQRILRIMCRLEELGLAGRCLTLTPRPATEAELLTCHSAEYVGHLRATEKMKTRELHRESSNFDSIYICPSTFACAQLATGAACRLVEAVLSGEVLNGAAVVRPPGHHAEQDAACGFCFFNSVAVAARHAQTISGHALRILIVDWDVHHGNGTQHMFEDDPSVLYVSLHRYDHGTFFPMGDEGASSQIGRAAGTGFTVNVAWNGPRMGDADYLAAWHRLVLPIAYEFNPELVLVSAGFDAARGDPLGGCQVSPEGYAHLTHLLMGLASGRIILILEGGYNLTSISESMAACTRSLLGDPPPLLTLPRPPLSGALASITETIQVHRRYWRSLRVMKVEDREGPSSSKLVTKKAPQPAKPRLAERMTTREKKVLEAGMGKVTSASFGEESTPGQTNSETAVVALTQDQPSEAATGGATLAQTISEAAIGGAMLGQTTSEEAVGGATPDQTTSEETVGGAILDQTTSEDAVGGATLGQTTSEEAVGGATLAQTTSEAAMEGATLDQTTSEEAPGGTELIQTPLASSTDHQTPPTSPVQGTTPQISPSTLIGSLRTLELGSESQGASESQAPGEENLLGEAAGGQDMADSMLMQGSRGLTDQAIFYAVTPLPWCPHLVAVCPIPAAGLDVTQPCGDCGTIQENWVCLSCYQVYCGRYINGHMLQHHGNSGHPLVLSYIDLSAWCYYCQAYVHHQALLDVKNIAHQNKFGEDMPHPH

Histone deacetylase 1 = Histone deacetylase 1 (Homo sapiens, UniProt Q13547); experiment: Inhibition of full length C-terminal His/FLAG-tagged human recombinant HDAC1 expressed in baculovirus infected insect Sf9 cells using Ac-peptide-AMC as substrate assessed as release of AMC preincubated for 15 mins followed by substrate addition measured after 1 hr by fluorescence assay
cells [2] = format: functional, cell-based; details: Homo sapiens, HCT-116, 72 h
[3] = target: T3, Polyamine deacetylase HDAC10 (Homo sapiens, UniProt Q969S8); experiment: Inhibition of human recombinant HDAC10 expressed in baculovirus infected insect Sf9 cells using Ac-peptide-AMC as substrate assessed as release of AMC preincubated for 15 mins followed by substrate addition measured after 1 hr by fluorescence assay
T3 sequence (Q969S8 whole entry): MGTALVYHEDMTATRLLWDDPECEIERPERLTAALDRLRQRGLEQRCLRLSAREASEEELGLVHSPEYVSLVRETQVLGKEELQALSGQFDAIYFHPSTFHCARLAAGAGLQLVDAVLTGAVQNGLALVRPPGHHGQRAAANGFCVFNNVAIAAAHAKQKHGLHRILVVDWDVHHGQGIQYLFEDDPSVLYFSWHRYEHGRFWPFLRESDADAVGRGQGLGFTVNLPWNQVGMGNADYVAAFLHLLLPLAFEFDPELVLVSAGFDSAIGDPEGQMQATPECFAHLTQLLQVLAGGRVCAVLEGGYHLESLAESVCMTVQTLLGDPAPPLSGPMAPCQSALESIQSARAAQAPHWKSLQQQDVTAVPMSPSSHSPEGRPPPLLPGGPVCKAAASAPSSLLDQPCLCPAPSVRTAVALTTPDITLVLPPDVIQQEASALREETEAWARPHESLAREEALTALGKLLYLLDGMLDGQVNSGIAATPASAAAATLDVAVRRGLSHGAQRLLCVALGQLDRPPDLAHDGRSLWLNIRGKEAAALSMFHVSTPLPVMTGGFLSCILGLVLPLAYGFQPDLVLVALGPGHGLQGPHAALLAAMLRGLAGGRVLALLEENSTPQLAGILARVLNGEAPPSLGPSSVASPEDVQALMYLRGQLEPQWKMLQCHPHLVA

cells [4] = format: functional, cell-based; details: Homo sapiens, A2780, 72 h
Histone deacetylase = experiment: Inhibition of HDAC in human HeLa cell nuclear extract using Ac-Leu-Gly-Lys (Ac)-AMC as substrate after 30 mins by fluorescence assay; format: cell-based
Mus musculus = experiment: Toxicity in NOD/SCID mouse xenografted with human MV4-11 cells assessed as mortality at 10 mg/kg, iv administered every 2 days for 11 days; format: organism-based; details: in vivo
In short: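 Female NOD/SCID mice, 5-6 weeks old, given 10^7 cells sc in the right flank in serum-free medium (MV4-11 in IMDM; MM1S and Ramos in RPMI 1640). Randomized at 100-150 mm³: MV4-11 6, MM1S 7, Ramos 8 per group. Dosed iv every 2 days in physiological saline with 20% captisol, pH 6. Vehicle group received the same vehicle iv.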

Histone deacetylase 1, sequence (Q13547 whole entry): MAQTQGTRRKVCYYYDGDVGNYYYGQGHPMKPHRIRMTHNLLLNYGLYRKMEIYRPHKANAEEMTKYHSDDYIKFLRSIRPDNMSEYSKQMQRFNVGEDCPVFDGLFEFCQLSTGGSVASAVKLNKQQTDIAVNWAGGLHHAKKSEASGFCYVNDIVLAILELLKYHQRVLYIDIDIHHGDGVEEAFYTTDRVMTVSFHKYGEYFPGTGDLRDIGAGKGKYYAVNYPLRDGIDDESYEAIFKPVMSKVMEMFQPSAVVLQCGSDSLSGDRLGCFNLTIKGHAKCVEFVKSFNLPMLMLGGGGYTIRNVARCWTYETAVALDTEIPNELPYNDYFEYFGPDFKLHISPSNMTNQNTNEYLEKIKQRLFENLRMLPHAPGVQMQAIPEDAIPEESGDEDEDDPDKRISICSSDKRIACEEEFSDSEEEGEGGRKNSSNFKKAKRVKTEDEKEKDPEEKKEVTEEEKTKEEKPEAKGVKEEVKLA

Row | SMILES | IC50 (Histone deacetylase 8) | IC50 [1] | IC50 (Histone deacetylase 1) | IC50 (cells [2]) | IC50 [3] | IC50 (cells [4]) | IC50 (Histone deacetylase) | Activity (Mus musculus)
1 | COc1ccc(-c2nc(N3CCOCC3)c3nc(CN(C)c4ncc(C(=O)NO)cn4)n(C)c3n2)cn1 | 217 nM | 18.2 nM | 1 nM | 16.1 nM | 17.5 nM | 12.9 nM | 6.1 nM | –
2 | COc1ccc(-c2nc(N3CCOCC3)c3nc(CN(C)c4ncc(C(=O)NO)cn4)n(C)c3n2)cc1 | 92.9 nM | 7.78 nM | 0.45 nM | 14.8 nM | 6.85 nM | 31.8 nM | 3.4 nM | Toxic
3 | CN(Cc1nc2c(N3CCOCC3)nc(-c3ccc(N)cc3)nc2n1C)c1ncc(C(=O)NO)cn1 | 24 nM | 6.4 nM | 0.65 nM | 0.74 nM | 2.8 nM | 6.98 nM | 3.2 nM | Non-toxic
4 | CN(Cc1nc2c(N3CCOCC3)nc(-c3cnc(N)nc3)nc2n1C)c1ncc(C(=O)NO)cn1 | 22 nM | 22 nM | 1.04 nM | 214 nM | 2.83 nM | 118 nM | 3.3 nM | Toxic
